Measurements pooled from the literature.
ABL1 H396P non-phosphorylated: Tyrosine-protein kinase ABL1, non-phosphorylated (ABL1, Homo sapiens, UniProt P00519, H396P)
ABL1 Y253F phosphorylated: Tyrosine-protein kinase ABL1, phosphorylated (ABL1, Homo sapiens, UniProt P00519, Y253F)
ABL1 Q252H: Tyrosine-protein kinase ABL1 (ABL1, Homo sapiens, UniProt P00519, Q252H)
ABL1 non-phosphorylated: Tyrosine-protein kinase ABL1, non-phosphorylated (ABL1, Homo sapiens, UniProt P00519)
ABL1 phosphorylated: Tyrosine-protein kinase ABL1, phosphorylated (ABL1, Homo sapiens, UniProt P00519)
ABL1 F317L phosphorylated: Tyrosine-protein kinase ABL1, phosphorylated (ABL1, Homo sapiens, UniProt P00519, F317L)
ABL1 F317L: Tyrosine-protein kinase ABL1 (ABL1, Homo sapiens, UniProt P00519, F317L)
ABL1 F317I non-phosphorylated: Tyrosine-protein kinase ABL1, non-phosphorylated (ABL1, Homo sapiens, UniProt P00519, F317I)
ABL1 F317I phosphorylated: Tyrosine-protein kinase ABL1, phosphorylated (ABL1, Homo sapiens, UniProt P00519, F317I)

O=C(O)[C@H]1[C@H](Cn2nnc3ccccc3c2=O)CC[C@@H]1C(=O)c1ccc(OCCC2CCOCC2)cc1
remaining binding (ABL1 H396P non-phosphorylated; cell-free assay; competition with immobilised ligand; 1 µM): 94%

O=C(c1ccc(Nc2ncc(Cl)c(-c3cc4ccccc4s3)n2)cc1)N1CCC(N2CCCC2)CC1
remaining binding (ABL1 Y253F phosphorylated; binding; competition with immobilised ligand; 1 µM): 8%

Nc1ncc2c(n1)-c1c([nH]c3ccc(C#CC4CC4)cc13)CCCC2
remaining binding (Tyrosine-protein kinase ABL1, non-phosphorylated (ABL1, Homo sapiens, UniProt P00519, T315I); binding; competition with immobilised ligand; 1 µM): 79%

CC(C)(O)c1cncc(-c2nc3ccc(F)cc3n2C2CC2)c1
remaining binding (ABL1 H396P non-phosphorylated; cell-free assay; competition with immobilised ligand; 1 µM): 85%

O=C(NCCCN1CCOCC1)c1ccc(Nc2ncc(Cl)c(-c3ccc(Cl)s3)n2)cc1
remaining binding (ABL1 H396P non-phosphorylated; binding; competition with immobilised ligand; 1 µM): 4.2%

F[C@@H]1CCN(c2nccc(-c3cnn4ncccc34)n2)C1
remaining binding (ABL1 Q252H; binding; 1 µM): 93%

COc1cnc(Nc2cccc(S(N)(=O)=O)c2)nc1N1CCN(c2ccccc2)C(=O)C1
remaining binding (ABL1 non-phosphorylated; binding; competition with immobilised ligand; 1 µM): 77%

C[C@@H](c1ccc(-n2cnc3c(N)ncnc32)cc1)N1CCc2nn(C)c(Cc3ccccc3)c2C1=O
remaining binding (ABL1 phosphorylated; binding; competition with immobilised ligand; 0.1 µM): 90%

C=CC(=O)N1CCC(C(=O)NCC(=O)N2CCN(c3nc(-c4cnc(N)nc4C(F)F)nc(N4CCOCC4)n3)CC2)CC1
remaining binding (Tyrosine-protein kinase ABL1, non-phosphorylated (ABL1, Homo sapiens, UniProt P00519, Q252H); binding; competition with immobilised ligand; 1 µM): 94%

c1cncc(-c2cccc(Nc3nccc(NC4CCCCC4)n3)c2)c1
remaining binding (ABL1 F317L phosphorylated; binding; competition with immobilised ligand; 10 µM): 61%

c1cnn2ncc(-c3ccnc(N4CCC45COC5)n3)c2c1
remaining binding (ABL1 F317L; binding; 1 µM): 53%

O=C(NCCCN1CCOCC1)c1ccc(Nc2nccc(-c3cc4ccccc4s3)n2)cc1
remaining binding (Tyrosine-protein kinase ABL1, non-phosphorylated (ABL1, Homo sapiens, UniProt P00519, F317L); binding; competition with immobilised ligand; 1 µM): 90%

CCN1CCN(Cc2ccc(C(=O)Nc3ccc(C)c(Oc4ccc5c(c4)CC(=O)N5)c3)cc2C(F)(F)F)CC1
remaining binding (ABL1 Y253F phosphorylated; binding; competition with immobilised ligand; 1 µM): 38%

CC(=O)N1CCC(c2ccc(C(=O)NC3=NCCN3)cc2C(F)(F)F)CC1
remaining binding (ABL1 non-phosphorylated; cell-free assay; competition with immobilised ligand; 1 µM): 95%

CNC(=O)[C@@H]1CC[C@@H](n2c(-c3ccc4cnccc4c3)nc3ccc(C(=O)NCc4cccc(C(N)=O)c4)cc32)C1
remaining binding (ABL1 phosphorylated; binding; competition with immobilised ligand; 1 µM): 90%

O=C(NCC1CCOCC1)c1n[nH]cc1NC(=O)c1c(F)cccc1F
remaining binding (ABL1 F317L phosphorylated; binding; competition with immobilised ligand; 1 µM): 88%

Cc1cnc(Nc2ccc(C(=O)N3CCC(N4CCCC4)CC3)cc2)nc1-c1cc2ccccc2s1
remaining binding (ABL1 F317I non-phosphorylated; binding; competition with immobilised ligand; 1 µM): 100%

C[C@@H]1CCN(c2nccc(-c3cnn4ncccc34)n2)C1
remaining binding (ABL1 non-phosphorylated; binding; 1 µM): 81%

CN(c1ccnc(CNc2nc(Nc3ccc4c(c3)CC(=O)N4)ncc2C(F)(F)F)n1)S(C)(=O)=O
remaining binding (ABL1 F317I phosphorylated; binding; 1 µM): 79%

O=C(c1ccc(Nc2ncc(Cl)c(-c3ccc(Cl)s3)n2)cc1)N1CCC(N2CCCC2)CC1
remaining binding (ABL1 non-phosphorylated; binding; competition with immobilised ligand; 1 µM): 4.3%

CN(c1nccc(-c2cnn3ncccc23)n1)C1CC1
remaining binding (ABL1 non-phosphorylated; binding; 1 µM): 100%

CNC(=O)c1ccc(Nc2ncc(C(F)(F)F)c(NCc3nccnc3N(C)S(C)(=O)=O)n2)cc1
remaining binding (ABL1 non-phosphorylated; cell-free assay; competition with immobilised ligand; 0.1 µM): 88%

O=C(c1ccc(Nc2nccc(-c3cc4ccccc4s3)n2)cc1)N1CCC(N2CCCC2)CC1
remaining binding (ABL1 F317I non-phosphorylated; binding; competition with immobilised ligand; 1 µM): 92%

COc1cnc(Nc2cccc(S(N)(=O)=O)c2)nc1N1CCN(c2ccccc2)CC1
remaining binding (Tyrosine-protein kinase ABL1, phosphorylated (ABL1, Homo sapiens, UniProt P00519, Q252H); binding; competition with immobilised ligand; 1 µM): 72%

CC1CCCN1c1nccc(-c2cnn3ncccc23)n1 (centres unmarked)
remaining binding (ABL1 Q252H; binding; 1 µM): 97%

N#Cc1ccc(Nc2ccc3[nH]c(=O)[nH]c3c2)c(Cl)c1
remaining binding (Tyrosine-protein kinase ABL1, phosphorylated (ABL1, Homo sapiens, UniProt P00519, T315I); cell-free assay; competition with immobilised ligand; 1 µM): 93%

N[C@@H]1CCN(c2nccc(-c3cnn4ncccc34)n2)C1
remaining binding (Tyrosine-protein kinase ABL1 (ABL1, Homo sapiens, UniProt P00519, F317I); binding; 1 µM): 100%

O=C(NS(=O)(=O)c1ccc(NCC2CCOCC2)c([N+](=O)[O-])c1)c1ccc(N2CCN(Cc3ccc(C(F)(F)F)cc3-c3ccc(Cl)cc3)CC2)cc1Oc1cnc2[nH]ccc2c1
remaining binding (Tyrosine-protein kinase ABL1, phosphorylated (ABL1, Homo sapiens, UniProt P00519, M351T); cell-free assay; competition with immobilised ligand; 1 µM): 100%

CN(C)c1nccc(-c2cnc3ncccn23)n1
remaining binding (Tyrosine-protein kinase ABL1 (ABL1, Homo sapiens, UniProt P00519, T315I); binding; 1 µM): 52%

N#Cc1ccccc1CSc1nnc2c(n1)[nH]c1ccccc12
remaining binding (ABL1 phosphorylated; binding; competition with immobilised ligand; 10 µM): 94%

O=C(Nc1c[nH]nc1C(=O)NC1CCNCC1)c1cc(F)cc(F)c1
remaining binding (ABL1 phosphorylated; binding; competition with immobilised ligand; 1 µM): 100%

COc1ncc2cc3ccccc3nc2c1C#N
remaining binding (ABL1 F317I phosphorylated; cell-free assay; competition with immobilised ligand; 5 µM): 100%

CN(CCCC(F)(F)F)c1nccc(-c2cnn3ncccc23)n1
remaining binding (Tyrosine-protein kinase ABL1 (ABL1, Homo sapiens, UniProt P00519, H396P); binding; 1 µM): 95%

O=c1nc(-c2ccccn2)sc2ccccc12
remaining binding (ABL1 non-phosphorylated; binding; competition with immobilised ligand; 1 µM): 93%

CN1CCN(c2ccc(Nc3nccc(-c4ccccc4)n3)cc2C(F)(F)F)CC1
remaining binding (ABL1 F317L; binding; 10 µM): 66%
